According to PubChem BioAssay:
Activity calls are given as the source filed them.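 How the source made its calls, unless noted: active means mean duplicate potentiation above the buffer control mean plus 5 SD of buffer wells; inactive means the rest.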

Key:
[1] = thallium flux activation in parental CHO cells, counter-screen for KCNQ1 potentiator project (AID 493006;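 active means duplicate-averaged activation above buffer control mean plus 5 SD of those controls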;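 on activation: fluorescence ratio of max minus min over baseline after K+ and Tl+ depolarization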); settings: parental CHO-K1 cells, FluxOR thallium flux, at 10 µM; active compounds read high
Outline: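 Material: untransfected host CHO-K1 cells with FluxOR thallium dye. Timing: overnight 37 °C plating, 90 min RT dye, 20 min compound. Detection: kinetic FluxOR fluorescence, 10 s baseline, 110 s after stimulus. Read-out basis: max-minus-min fluorescence over baseline, percent of buffer-to-R-L3 span. Replicates: duplicate wells per compound, percent values averaged.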

[2] = molecular target: Potassium voltage-gated channel subfamily KQT member 1 (Homo sapiens) (UniProt P51787); test: KCNQ1 potassium channel potentiators, confirmation, FluxOR thallium flux, CHO cells, duplicates (AID 493007;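 active means potentiation averaged over duplicate wells exceeding buffer-only control mean by more than 3 SD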;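 on outcome: cells depolarized by a potassium plus thallium sulfate stimulus after compound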); settings: KCNQ1 cell line, FluxOR thallium flux fluorescence, at 10 µM; active compounds read high, % of reference activator effect, buffer zero
Outline: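 Test system – KCNQ1-expressing CHO cell line · Incubation – FluxOR dye loading 90 min, compound exposure 20 min, room temperature · Detection – FluxOR Tl+ flux fluorescence, 10 s baseline plus 110 s recording · Controls – buffer-only wells as 0% and R-L3 activator as 100%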

[3] = molecular target: Potassium voltage-gated channel subfamily KQT member 2 (Rattus norvegicus) (UniProt O88943); test: rat KCNQ2 channel potentiation, selectivity assay for KCNQ1 potentiator project, KCNQ2-CHO-K1 cells (AID 493009); settings: FluxOR thallium flux fluorescence, at 10 µM; active compounds read high, scaled: buffer 0, activator control 100;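 further: assay conditions were tuned for KCNQ1 rather than KCNQ2 modulators; signal is max minus min fluorescence divided by baseline after thallium stimulus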
[4] = molecular target: Potassium voltage-gated channel subfamily KQT member 1 (Homo sapiens) (UniProt P51787); test: KCNQ1 channel current potentiators, confirmation, orthogonal assay for KCNQ1 potentiator project, IonWorks patch clamp, KCNQ1-CHO cells (AID 493184;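 active means current rise at least 3 SD above the untreated control mean in each of two repeat wells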;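 on current potentiation: percent change of the same well's current before compound addition so 0% = no change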); settings: automated patch clamp current, at 10 µM; active compounds read high
Outline: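 Read-out: Percent current increase versus pre-compound level | Assay system: CHO cells carrying KCNQ1 | Measured by: Automated perforated-patch electrophysiology | Medium: External bath solution at pH 7.4 | Dosing: One dose, 10 µM final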

[5] = molecular target: Potassium voltage-gated channel subfamily E member 1 (Homo sapiens) + Potassium voltage-gated channel subfamily KQT member 1 (Homo sapiens) (UniProt P15382+P51787); test: KCNQ1/KCNE1 complex potentiators, confirmation, selectivity assay for KCNQ1 potentiator project, thallium flux, CHO-K1 KCNQ1/E1 cells (AID 493186;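 active means mean duplicate activation above the buffer control mean plus 5 SD of those controls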); settings: FluxOR thallium flux, at 10 µM; active compounds read high
Outline: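 Test system: CHO-K1 cells with KCNQ1/E1; dosing: one test concentration; signal: FluxOR Tl+ flux fluorescence, kinetic read; incubation: 90-min dye loading then 20-min compound exposure, both at room temperature; read-out basis: percent of R-L3 effect over buffer; replication: duplicate wells per compound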

Potassium voltage-gated channel subfamily KQT member 2 (Rattus norvegicus), sequence (O88943 whole entry, looked up): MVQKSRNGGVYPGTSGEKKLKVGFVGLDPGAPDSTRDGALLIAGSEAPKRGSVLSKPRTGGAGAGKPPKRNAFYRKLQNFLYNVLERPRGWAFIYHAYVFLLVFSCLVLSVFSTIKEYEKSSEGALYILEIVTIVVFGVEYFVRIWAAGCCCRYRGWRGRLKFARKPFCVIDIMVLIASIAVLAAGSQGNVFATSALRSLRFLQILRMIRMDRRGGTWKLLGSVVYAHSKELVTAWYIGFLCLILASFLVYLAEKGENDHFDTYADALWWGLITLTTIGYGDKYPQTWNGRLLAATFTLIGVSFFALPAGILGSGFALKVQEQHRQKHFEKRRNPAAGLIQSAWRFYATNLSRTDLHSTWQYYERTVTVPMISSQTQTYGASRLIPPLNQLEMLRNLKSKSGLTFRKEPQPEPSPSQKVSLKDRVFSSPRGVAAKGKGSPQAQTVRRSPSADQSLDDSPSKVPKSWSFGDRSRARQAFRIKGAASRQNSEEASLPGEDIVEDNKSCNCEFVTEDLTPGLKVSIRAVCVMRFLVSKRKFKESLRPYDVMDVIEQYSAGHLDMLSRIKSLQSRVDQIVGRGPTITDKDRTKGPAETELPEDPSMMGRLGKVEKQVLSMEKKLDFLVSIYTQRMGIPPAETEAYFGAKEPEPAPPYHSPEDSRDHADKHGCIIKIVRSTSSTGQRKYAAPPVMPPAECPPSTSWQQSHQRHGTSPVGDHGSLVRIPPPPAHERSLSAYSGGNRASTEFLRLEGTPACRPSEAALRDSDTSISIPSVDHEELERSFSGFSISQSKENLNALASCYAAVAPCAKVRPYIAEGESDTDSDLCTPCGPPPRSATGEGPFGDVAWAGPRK
Potassium voltage-gated channel subfamily KQT member 1 (Homo sapiens), sequence (P51787 whole entry, looked up): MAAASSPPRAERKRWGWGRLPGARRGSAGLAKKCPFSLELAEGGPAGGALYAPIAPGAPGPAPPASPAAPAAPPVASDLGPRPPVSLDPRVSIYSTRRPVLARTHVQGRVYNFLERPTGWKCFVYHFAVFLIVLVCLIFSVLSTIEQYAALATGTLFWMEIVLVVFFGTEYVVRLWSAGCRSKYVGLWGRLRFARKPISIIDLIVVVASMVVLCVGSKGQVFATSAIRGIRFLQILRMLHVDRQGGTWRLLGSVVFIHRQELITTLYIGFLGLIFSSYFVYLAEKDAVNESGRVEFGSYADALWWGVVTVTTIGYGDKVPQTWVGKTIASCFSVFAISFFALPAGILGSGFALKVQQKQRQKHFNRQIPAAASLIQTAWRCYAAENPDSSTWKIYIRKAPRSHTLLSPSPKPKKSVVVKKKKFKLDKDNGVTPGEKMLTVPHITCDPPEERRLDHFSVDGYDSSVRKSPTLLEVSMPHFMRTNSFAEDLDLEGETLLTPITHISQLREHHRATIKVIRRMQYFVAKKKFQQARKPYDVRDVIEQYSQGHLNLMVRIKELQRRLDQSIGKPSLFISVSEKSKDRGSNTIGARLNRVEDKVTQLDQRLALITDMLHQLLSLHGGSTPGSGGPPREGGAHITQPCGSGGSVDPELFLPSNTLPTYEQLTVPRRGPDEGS
Potassium voltage-gated channel subfamily E member 1 (Homo sapiens) + Potassium voltage-gated channel subfamily KQT member 1 (Homo sapiens), sequence (P51787 whole entry, looked up): as the sequence (P51787 whole entry, looked up) above

CCc1ccc(S(=O)(=O)Nc2cc3c(cc2N2CCCCC2)n(C)c(=O)c(=O)n3C)cc1
outcome [1]: inactive
outcome [2]: inactive
outcome [3]: inactive
outcome [4]: inactive

CN(C)CC1CCCCC1OC(=O)/C=C/c1ccc(Cl)cc1Cl (stereo not drawn)
outcome [1]: inactive
outcome [2]: inactive
outcome [3]: inactive
outcome [4]: inactive

CC(C)c1ccc(C(=O)NC2=NCCS2)cc1
outcome [1]: inactive
outcome [2]: inactive
outcome [3]: inactive
outcome [4]: inactive

Cc1ccc(C(=O)OCC(=O)N(C)c2ccccc2)cc1C
activation [1]: 397% (active)
potentiation [2]: 252% (active)
potentiation [3]: 405% (active)
outcome [4]: inactive

CCN(CC)CCn1c(=S)[nH]c2cc(C(=O)NCc3ccc(C)cc3)ccc2c1=O
outcome [1]: inactive
outcome [2]: inactive
outcome [3]: inactive
outcome [4]: inactive

Cc1ccc(-n2c(C)cc(/C=N/NC(=O)CC3(C)OCCO3)c2C)c(C)c1
outcome [1]: inactive
outcome [2]: inactive
outcome [3]: inactive
outcome [4]: inactive

CC(=O)c1cc2c(cc1NC(=O)CN1Cc3ccccc3C1=O)OCO2
outcome [1]: inactive
outcome [2]: inactive
outcome [3]: inactive
outcome [4]: inactive

Cc1ccc(N=Nc2ccc(O)c3ncccc23)cc1
activation [1]: 185% (active)
potentiation [2]: 52.5% (active)
potentiation [3]: 229% (active)
outcome [4]: inactive

CCOC(=O)c1c(NS(C)(=O)=O)sc2c1CCC(C)C2 (stereo not drawn)
activation [1]: 173% (active)
potentiation [2]: 24.5% (active)
potentiation [3]: 190% (active)
outcome [4]: inactive

CCOCC(=O)Nc1ccc2c(c1)N(S(=O)(=O)c1cccs1)CCC2
outcome [1]: inactive
outcome [2]: inactive
outcome [3]: inactive
outcome [4]: inactive

COc1ccc(-n2c(C)cc(C(=O)CCl)c2C)cc1
outcome [1]: inactive
outcome [2]: inactive
outcome [3]: inactive
outcome [4]: inactive

CC(=O)c1c(C)[nH]c(-c2ccccc2)nc1=S
activation [1]: 151% (active)
potentiation [2]: 40% (active)
potentiation [3]: 178% (active)
outcome [4]: inactive

CCC(C)(C)NC(=O)C(c1ccncc1)N(Cc1cccs1)C(=O)Cn1nnc2ccccc21 (stereo not drawn)
outcome [1]: inactive
outcome [2]: inactive
outcome [3]: inactive
outcome [4]: inactive

COc1cccc(N=Nc2ccc3cccnc3c2O)c1
activation [1]: 154% (active)
potentiation [2]: 29% (active)
potentiation [3]: 162% (active)
outcome [4]: inactive

CCCOc1ccc(-c2c(=O)n(O)c3ccccc3[n+]2[O-])cc1
activation [1]: 237% (active)
outcome [2]: inactive
potentiation [3]: 243% (active)
outcome [4]: inactive

CCCS(=O)(=O)c1c(S(=O)(=O)CCC)c2ccc(C(N)=O)cn2c1C(=O)c1ccccc1
outcome [1]: inactive
outcome [2]: inactive
outcome [3]: inactive
outcome [4]: inactive

CC(C)OC(=O)c1c(NS(=O)(=O)c2ccccc2)sc2c1CCCC2
activation [1]: 262% (active)
potentiation [2]: 126% (active)
potentiation [3]: 338% (active)
outcome [4]: inactive

COc1ccc2nc(NC(=S)NC(=O)c3ccco3)sc2c1
outcome [1]: inactive
potentiation [2]: 42% (active)
potentiation [3]: 175% (active)
outcome [4]: inactive

Cc1ccc(O)c(C(=O)CC(=O)c2ccccc2Cl)c1
activation [1]: 158% (active)
potentiation [2]: 72.5% (active)
potentiation [3]: 144% (active)
outcome [4]: inactive

COc1ccc(-c2csc(NC(=O)C3=NN(c4ccccc4)C(=O)CC3)n2)cc1
outcome [1]: inactive
potentiation [2]: 146% (active)
outcome [3]: inactive
current potentiation [4]: 101% (active)

Cc1ccccc1NS(=O)(=O)c1ccc2[nH]cc(C(=O)N(C)Cc3ccco3)c(=O)c2c1
outcome [1]: inactive
potentiation [2]: 44% (active)
outcome [3]: inactive
outcome [4]: inactive

CCc1ccc(NC(=O)C(=O)NNC(=O)c2ccc(OC)cc2)cc1
activation [1]: 326% (active)
potentiation [2]: 149% (active)
potentiation [3]: 367% (active)
outcome [4]: inactive

CC(=O)c1ccc(OCc2cc(C(=O)N(C)Cc3nc4c(C)cccc4[nH]3)no2)cc1
outcome [1]: inactive
potentiation [2]: 18% (active)
outcome [3]: inactive
outcome [4]: inactive

O=C(NC1CCCC1)C(c1cccnc1)N(C(=O)c1csnn1)C1CC1 (stereo not drawn)
outcome [1]: inactive
outcome [2]: inactive
outcome [3]: inactive
outcome [4]: inactive

CCCc1nc(SCC(=O)Nc2cc(Cl)ccc2OC)c2c(=O)n(C)c(=O)n(C)c2n1
outcome [1]: inactive
outcome [2]: inactive
outcome [3]: inactive
outcome [4]: inactive

COc1ccc(N2CCN(S(=O)(=O)c3ccc(OC)c(C(=O)N4CCCCC4)c3)CC2)cc1
outcome [1]: inactive
outcome [2]: inactive
outcome [3]: inactive
outcome [4]: inactive

O=C(NC(=S)Nc1cccnc1)c1cc2ccccc2o1
activation [1]: 184% (active)
potentiation [2]: 35% (active)
potentiation [3]: 182% (active)
outcome [4]: inactive

CCc1ccc2[nH]c(O)c(N=Nc3nc(-c4ccccc4)cs3)c2c1
activation [1]: 186% (active)
potentiation [2]: 178% (active)
potentiation [3]: 282% (active)
outcome [4]: inactive

CCOc1ccc(-n2cc(C(=O)Nc3cccc(C)n3)c3cc(OC)c(OC)cc3c2=O)cc1
outcome [1]: inactive
outcome [2]: inactive
outcome [3]: inactive
outcome [4]: inactive

COc1nccnc1NS(=O)(=O)c1ccc(NC(=S)NC(=O)c2ccccc2F)cc1
outcome [1]: inactive
outcome [2]: inactive
outcome [3]: inactive
outcome [4]: inactive
outcome [5]: inactive

Cc1ccsc1/C=N/Nc1nc2ccccc2s1
outcome [1]: inactive
outcome [2]: inactive
outcome [3]: inactive
outcome [4]: inactive
outcome [5]: inactive

Cc1onc(-c2ccccc2Cl)c1C(=O)Nc1ccccc1O
outcome [1]: inactive
outcome [2]: inactive
outcome [3]: inactive
outcome [4]: inactive

O=C(NC(=S)Nc1ccccc1N1CCOCC1)c1sc2ccccc2c1Cl
outcome [1]: inactive
potentiation [2]: 34% (active)
outcome [3]: inactive
outcome [4]: inactive

Cc1cc(C)c(NC(=O)c2cn3c4c(c(N5CCN(C)CC5)c(F)cc4c2=O)OCC3C)c(C)c1 (stereo not drawn)
outcome [1]: inactive
outcome [2]: inactive
outcome [3]: inactive
outcome [4]: inactive
